Screening results deposited in PubChem by several laboratories.
STAT1 inh-1: STAT1 signaling inhibitors, primary screen, cell-based, HTS, luciferase reporter; NIH 3T3 STAT1-luciferase reporter, IFN-gamma, luminescence; inhibition, % at 5.5 µM; 200,000 tested, 0.35% active; AID 920, 2007;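 active = inhibition above a set limit, the mean inhibition across all tested compounds plus 3 SD, cut at about 34% in these data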
STAT3 act: IL-6 driven STAT3 reporter potentiators, primary screen, U3A cells, luciferase, luminescence, MLSCN library | IL-6 STAT3-luciferase reporter; 100% = signal with IL-6 EC80 alone | activation (% of control), % at 5.6 µM | 190,000 tested, 0.91% active | AID 871, 2007;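 active = activation above the screen-wide mean of compound activation plus 3 SD, cut at about 130% in these data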
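Test system: STAT3-luciferase reporter U3A cells; Detection: reporter luminescence signal; Times: 1 h compound pre-exposure, 6 h IL-6 stimulation, 37 °C; Benchmarks: IL-6-only high control; Also added: IL-6 stimulus at 33 ng/mL final.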
STAT3 blocker: IL-6 driven STAT3 reporter inhibitors, primary screen, U3A cells, luciferase, luminescence, MLSCN library; 190,000 tested, 0.89% active; IL-6 STAT3-luciferase reporter; host cell line lacks STAT1; inhibition, % at 5.5 µM; AID 862, 2007;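 active = inhibition above the mean inhibition across all screened compounds plus 3 SD, cut at about 44% in these data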
MT stabilize HCS: microtubule stabilizers in HeLa cells, primary screen, imaging, high-content imaging; 200,000 tested, 0.83% active; HeLa tubulin immunostaining HCS, 24 h; share of cells brighter than vehicle mean+2SD; % tubulin-high responders, % at 10 µM; AID 2205, 2009;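 active = plate Z-score above 3 for both tubulin-high and condensed-nucleus cell shares, with cell loss under 80%, at 10 µM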;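 note: anti alpha tubulin signal scored within the nucleus-defined area of each cell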
bCat nuc transl: modulators of beta-catenin nuclear translocation, primary screen, imaging, HeLa cells, immunofluorescence, high-content | nuclear translocation activity, % at 5 µM | 190,000 tested, 0.3% active | AID 1665, 2009;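 active = nuclear translocation activity above 50% at 5 µM, with a well cell count of 50 or more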;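 note: per-cell ratio of nuclear to cytoplasmic median beta-catenin stain intensity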
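Test system: HeLa cells, endogenous beta-catenin; Compound: single 5 µM dose plus 0.02–20 µM confirmation series; Times: compound exposure 24 h at 37°C; Signal: fluorescence imaging of beta-catenin antibody stain plus DAPI; Read-out: % activation, nuclear-to-cytoplasmic median beta-catenin signal ratio per cell.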
STAT1 inh-2: STAT1 signaling inhibitors, confirmation, cell-based, HTS, luciferase reporter | shares compounds with STAT1 inh-1 | 200 tested, 55% active | NIH 3T3 STAT1-luciferase reporter, IFN-gamma, luminescence | AID 1263, 2008 | inhibition, % at 5.5 µM;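 active = triplicate mean inhibition exceeding the hit cutoff computed for the primary STAT1 screen, cut at about 35% in these data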
NFkB inh: NF-kB reporter inhibitors, TNF-alpha stimulated, counter-screen for STAT1 inhibitor project, cell-based, HEK293T, luciferase luminescence. TNF-alpha induced. shares compounds with STAT1 inh-1. inhibition, % at 5.7 µM. 200 tested, 30% active;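 active = inhibition above the mean of solvent-only control wells plus 3 SD of those wells, cut at about 15% in these data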
STAT3 inh STAT1c: STAT3 reporter inhibition by STAT1 hits, counter-screen for STAT1 inhibitor project, U3A cells, luciferase, luminescence, triplicate. IL-6 STAT3 luciferase reporter; cells lacking STAT1. 200 tested, 20% active. AID 1310, 2008. shares compounds with STAT1 inh-1. inhibition, % at 5.7 µM;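 active = inhibition above the mean of solvent-only control wells plus 3 SD, set per campaign, cut at about 25% in these data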
Numbers stand for hits; - = inactive; . = no result given. Compounds with a hit are over-represented: about 2.4% of the library has one in this group of screens.

SMILES | STAT1 inh-1 | STAT3 act | STAT3 blocker | MT stabilize HCS | bCat nuc transl | STAT1 inh-2 | NFkB inh | STAT3 inh STAT1c
CCC(=O)Nc1ccc2nc(C3CC3)n(Cc3ccccc3)c(=O)c2c1 | - | - | - | - | - | . | . | .
CC(C)(C)C1CCc2c(sc(NC(=O)c3cccs3)c2C(N)=O)C1 (stereo unspecified) | 54 | - | - | - | - | - | - | -
CS(=O)(=O)Nc1ccc(C2=NN(C(=O)c3ccco3)C(c3cccc(F)c3)C2)cc1 (stereo unspecified) | 56 | - | - | - | - | - | - | -
Cc1cccc(-n2ncc3c(N4CC(C)CC(C)C4)ncnc32)c1 (stereo unspecified) | - | - | - | - | . | . | . | .
CCOC(=O)C(=CNc1cc(C)nn1-c1ccccc1)C(=O)OCC | 52 | - | - | - | - | 46 | - | -
CCC(C)NC(=S)N(CCc1ccccc1)Cc1cc2cc(OC)c(OC)cc2[nH]c1=O (stereo unspecified) | - | - | - | - | - | . | . | .
CCOC(=O)CS(=O)(=O)c1nc(-c2ccc(F)cc2)cc(C(F)(F)F)n1 | 34 | - | - | - | - | 46 | 22 | -
c1ccc2[nH]c(-c3cscn3)nc2c1 | - | - | - | - | . | . | . | .
CCCCC(=O)Nc1nc(C)c(-c2csc(Nc3ccccc3OC)n2)s1 | - | - | - | - | - | . | . | .
COc1ccc(-c2cc(C(F)(F)F)nc(S(=O)(=O)CCCC(=O)Nc3cccnc3Cl)n2)cc1OC | 44 | - | - | - | - | 38 | - | -
Cc1cccc(-n2cc(-c3ccccc3)c3c(N4CCOCC4)ncnc32)c1 | 38 | - | - | - | - | - | - | -
CCOc1ccc(-c2nc(CSCC(=O)NCc3ccco3)c(C)o2)cc1 | 90 | - | - | - | - | 91 | 49 | -
COc1ccc(-n2c(SCc3cccnc3)nc3c(c2=O)SCC3)cc1OC | 45 | - | - | - | - | 35 | - | -
CCCC(=O)N1CCN(c2ccc([N+](=O)[O-])c(NC(C)c3ccccc3)c2)CC1 (stereo unspecified) | - | - | - | - | - | . | . | .
CCOC(=O)N1CCN(C(=O)c2ccc3c(=O)n(-c4ccccc4F)c(=S)[nH]c3c2)CC1 | 40 | - | - | - | - | - | - | -
COc1ccc(CNC(=O)C(c2ccc(C)cc2)N(Cc2cccs2)C(=O)c2ccc3c(c2)OCCO3)cc1 (stereo unspecified) | 38 | - | - | - | - | - | - | -
CC(C)(C)c1ccc(CSc2nnc(-c3ccccn3)n2Cc2ccco2)cc1 | - | - | - | - | - | . | . | .
O=C(c1ccc2c(c1)N(Cc1ccccc1)C(=O)c1ccccc1S2)N1CCCC1 | 52 | - | - | - | - | 45 | - | -
Cc1cc(=O)n(C(NC(=O)c2ccccc2)C(=O)c2ccccc2)cn1 (stereo unspecified) | 42 | - | - | - | - | 46 | - | -
COc1cc(/C=C/C(=O)OCC(=O)NC(=O)NC(C)C)cc(S(=O)(=O)N2CCc3ccccc32)c1OC | 59 | - | - | - | - | 46 | 18 | -
COc1ccc(-c2nc3ccccc3nc2-c2ccccc2)cc1 | - | - | - | - | - | . | . | .
COc1ccc2[nH]c3c(Cl)ncnc3c2c1 | - | - | - | - | - | . | . | .
Clc1ccc(C[n+]2cc(-c3ccccc3)n3c2CCCCC3)c(Cl)c1 | 40 | - | - | - | - | - | - | 26
CCCN1C(=O)C(O)(c2c(C)[nH]c3ccccc23)c2ccccc21 (stereo unspecified) | . | . | . | . | - | . | . | .
CCC(=Nc1ccccc1O)C1=C(O)CC(c2ccccc2)CC1=O (stereo unspecified) | . | . | . | . | - | . | . | .
SMILES | STAT1 inh-1 | STAT3 act | STAT3 blocker | MT stabilize HCS | bCat nuc transl | STAT1 inh-2 | NFkB inh | STAT3 inh STAT1c
Cc1[nH]c2ccccc2c1CCC(N)=O | - | - | - | - | - | . | . | .
Cc1cc(C(=O)NC2=NCCS2)cs1 | - | - | - | - | - | . | . | .
CCOC(=O)N1CCN(C(=O)c2ccc(-n3c(=S)[nH]c4ccccc4c3=O)cc2)CC1 | 60 | - | - | - | - | 48 | - | -
CCCCN(CC)CCNC(=O)c1cc2c(C)nc3ccccc3c2o1 | - | - | - | - | - | . | . | .
O=C(O)c1cccc(N/N=C/c2cccs2)c1 | 60 | - | - | - | - | 43 | 79 | -
O=C(NC(=S)Nc1ccc(-c2ccc(CO)o2)cc1)c1cccs1 | - | - | - | - | - | . | . | .
COC(=O)C1CCN(C(=O)c2ccc(SC)cc2OC)CC1 | - | - | - | - | - | . | . | .
Clc1ccc(-c2c[n+](Cc3ccc(Cl)cc3Cl)c3n2CCCCC3)cc1 | . | . | . | . | - | . | . | .
O=S(=O)(CC(CN1CCCCC1)N1CCCCC1)c1ccc2ccccc2c1 (stereo unspecified) | 35 | - | - | - | - | - | - | -
CC(NCC(O)c1ccc([N+](=O)[O-])cc1)C12CC3CC(CC(C3)C1)C2 (stereo unspecified) | . | . | . | . | - | . | . | .
CS(=O)(=O)c1nc(-c2ccc(F)cc2)cc(C(F)(F)F)n1 | 45 | - | - | - | - | 39 | - | -
Cc1ccc(C(=O)NC(=S)Nc2ccc(-c3ccc(CO)o3)cc2)cc1 | 64 | - | - | - | - | - | - | -
Cc1ccc(S(=O)(=O)N(C)C)cc1NC(=O)c1cccnc1Oc1ccccc1 | . | . | . | . | - | . | . | .
COc1cccc(/C=N/n2c(SC)nnc2-c2ccccc2)c1OC | - | - | - | - | - | . | . | .
CCOc1cccc2c1OC(c1cc(OC)c(OC)c(OC)c1)N1N=C(c3ccc(C)o3)CC21 (stereo unspecified) | - | - | - | - | - | . | . | .
CCOC(=O)N1CCN(c2ncnc3c2[nH]c2ccc(F)cc23)CC1 | 54 | - | - | - | - | 61 | 19 | 37
COCc1cc(C)nc2sc(C(=O)NCCO)c(-n3cccc3)c12 | - | - | - | - | - | . | . | .
CCOC(=O)N1CCN(c2ncnc3c2[nH]c2ccc(OC)cc23)CC1 | 53 | - | - | - | - | 44 | 21 | -
COCC(C)NC(=O)CCS(=O)(=O)c1nc(-c2ccc(OC)cc2)cc(C(F)(F)F)n1 (stereo unspecified) | 43 | - | - | - | - | 51 | - | -
O=C(CN1CCCC(O)C1)N1c2ccccc2Sc2ccc(C(F)(F)F)cc21 (stereo unspecified) | - | - | - | - | - | . | . | .
Cc1ccc(S(=O)(=O)/N=C2/C=C(C3C(=O)CC(C)(C)CC3=O)C(=O)c3ccccc32)cc1 | - | - | - | - | - | . | . | .
CCCS(=O)(=O)c1nnnn1-c1cccc(OC)c1 | 46 | - | - | - | - | 52 | 24 | -
Nc1cc2c(cc1C(=O)c1ccccc1F)OCCO2 | - | - | - | - | - | . | . | .
CC(C)=CCN1CCN(Cc2nc(-c3ccccc3)cs2)CC1CCO (stereo unspecified) | - | - | - | - | - | . | . | .
